{"data": "Measured values of several laboratories", "target": "Serine/threonine-protein kinase PLK2 (PLK2, Homo sapiens, UniProt Q9NYY3)", "note": "Protocols differ between the studies behind these lines."}
{"Structure (SMILES)": "CC(C)(C)c1cc(C=C(C#N)C#N)cc(Br)c1O", "observed": "enzyme activity", "action": "inhibitor", "concentration": "0.5 µM", "measurement": "remaining activity", "value": "92.6%"}
{"Structure (SMILES)": "Cn1cncc1[C@@](O)(COc1ccc(C#N)cc1-c1ccc(OC(F)(F)F)cc1)c1ccc(C#N)cc1", "observed": "cell-free assay", "technique": "competition with immobilised ligand", "concentration": "1 µM", "measurement": "remaining binding", "value": "86%"}
{"Structure (SMILES)": "Cn1cc(-c2cc(F)cc(N3CCn4c(cc5c4CCCC5)C3=O)c2CO)cc(Nc2ccc(N3CCN(C4COC4)CC3)cn2)c1=O", "observed": "enzyme activity", "action": "inhibitor", "concentration": "0.1 µM", "measurement": "inhibition", "value": "18%"}
{"Structure (SMILES)": "COc1ncccc1-c1cnn2ccc(N3CCN(C(=O)OC(C)C)CC3)nc12", "observed": "binding", "technique": "competition with immobilised ligand", "concentration": "1 µM", "measurement": "remaining binding", "value": "96%"}
{"Structure (SMILES)": "Nc1ncc(-c2nc(N3CCOCC3)nc(N3CCOCC3)n2)c(C(F)F)n1", "observed": "binding", "technique": "competition with immobilised ligand", "concentration": "10 µM", "measurement": "remaining binding", "value": "73%"}
{"Structure (SMILES)": "Cc1nn(C)cc1-c1nc2c(N3CCN(Cc4ccc(Cl)cc4)CC3)c(Cl)cnc2[nH]1", "observed": "binding", "technique": "competition with immobilised ligand", "concentration": "1 µM", "measurement": "remaining binding", "value": "93%"}
{"Structure (SMILES)": "Cn1cc(-c2cccc(N3CCc4c(sc5c4CC(C)(C)C5)C3=O)c2CO)cc(Nc2ccncn2)c1=O", "observed": "enzyme activity", "action": "inhibitor", "concentration": "1 µM", "measurement": "inhibition", "value": "21%"}
{"Structure (SMILES)": "N#CC1(c2ccccn2)CCN(Cc2cc(C(=O)O)c(=O)n3ccccc23)CC1", "observed": "cell-free assay", "technique": "competition with immobilised ligand", "concentration": "1 µM", "measurement": "remaining binding", "value": "80%"}
{"Structure (SMILES)": "O=c1[nH]c2ccccc2n1C1CCN(Cc2ccc(-c3[nH]c4cc5ncnc5cc4nc3-c3ccccc3)cc2)CC1", "observed": "cell-free assay", "concentration": "0.5 µM", "measurement": "remaining signal", "value": "95.5%"}
